Laboratory results reported in ChEMBL document CHEMBL1153772 (J Nat Prod, 2009).
Converted amounts (≈) assume the structure as drawn.

How the values were obtained:
OVCAR-5 = experiment: Cytotoxicity against human OVCAR5 cells assessed cell growth; format: functional
A549 = experiment: Cytotoxicity against human A549 cells; format: functional, cell-based
In short: (§1)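 IC50 value derived from at least three separate assay runs per sample.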

[1] = Stability in PBS at 40 uM after 3 hrs; format: physicochemical; settings: read-out: Stability
[2] = Solubility at pH 5; format: physicochemical; settings: buffer
LOX IMVI = experiment: Cytotoxicity against human LOXIMVI cells assessed cell growth; format: functional
U-251 = experiment: Cytotoxicity against human U251 cells assessed cell growth; format: functional
[3] = Metabolic satbility in human liver microsomes assessed as compound remaining at 1 uM after 60 min in the absence of NADPH; format: ADME, Microsome; settings: read-out: Stability
ASPC1 = experiment: Cytotoxicity against human AsPC1 cells; format: functional, cell-based; in short: as §1
[4] = Cytotoxicity against human Hs 578T cells assessed cell growth; format: functional
Homo sapiens [5] = organism: Homo sapiens; experiment: Protein binding in human plasma at 10 uM; settings: read-out: PPB (converted)
SK-MEL-2 = experiment: Cytotoxicity against human SK-MEL-2 cells assessed cell growth; format: functional
SK-MEL-28 = experiment: Cytotoxicity against human SK-MEL-28 cells assessed cell growth; format: functional
Homo sapiens [6] = organism: Homo sapiens; experiment: Protein binding in human plasma at 1 uM; settings: read-out: PPB (converted)
A498 = experiment: Cytotoxicity against human A498 cells assessed cell growth; format: functional
COLO 205 = experiment: Cytotoxicity against human COLO205 cells assessed cell growth; format: functional
OVCAR-4 = experiment: Cytotoxicity against human OVCAR4 cells assessed cell growth; format: functional
BXPC-3 = experiment: Cytotoxicity against human BxPC3 cells; format: functional, cell-based; in short: as §1
SF-268 = experiment: Cytotoxicity against human SF268 cells assessed cell growth; format: functional
PANC-1 = experiment: Cytotoxicity against human PANC1 cells; format: functional, cell-based; in short: as §1
Candida albicans = experiment: Antifungal activity against Candida albicans 44506 after 24 hrs by broth dilution assay; format: functional; settings: Candida albicans, 44506, 24 h
In short: (§2)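 Broth microdilution in microtiter format at a seeding density of 10^3/mL. C. albicans was grown in Sabouraud dextrose broth; S. aureus and P. aeruginosa in cation-supplemented Mueller-Hinton broth. Incubated at 37°C, with growth scored after 24 h. MIC taken as the lowest concentration giving complete growth inhibition.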

SNB-19 = experiment: Cytotoxicity against human SNB19 cells assessed cell growth; format: functional
NCI-H226 = experiment: Cytotoxicity against human NCI-H226 cells assessed cell growth; format: functional
Vero = experiment: Cytotoxicity against african green monkey Vero cells; format: cell-based; settings: Chlorocebus sabaeus; in short: as §1
MDA-MB-468 = experiment: Cytotoxicity against human MDA-MB-468 cells assessed cell growth; format: functional
NCI-H460 = experiment: Cytotoxicity against human NCI-H460 cells assessed cell growth; format: functional
[7] = Protein binding in mouse plasma at 1 uM; format: ADME, cell-free; settings: read-out: PPB (converted)
SN12C = experiment: Cytotoxicity against human SN12C cells assessed cell growth; format: functional
Staphylococcus aureus = experiment: […] activity against methicillin resistant Staphylococcus aureus 700787 after 24 hrs by broth dilution assay; format: functional; settings: Staphylococcus aureus, 700787, 24 h; in short: as §2
OVCAR-3 = experiment: Cytotoxicity against human OVCAR-3 cells assessed cell growth; format: functional
HCT-15 = experiment: Cytotoxicity against human HCT15 cells assessed cell growth; format: functional
[8] = Stability in mouse plasma assessed as compound remaining at 40 uM after 3 hrs in presence of PBS and inorganic phosphate buffer; format: ADME, cell-free; settings: read-out: Activity
HCT-116 = experiment: Cytotoxicity against human HCT116 cells assessed cell growth; format: functional
M14 = experiment: Cytotoxicity against human M14 cells assessed cell growth; format: functional
[9] = Unbound fraction in mouse plasma at 10 uM; format: ADME, cell-free
Malme-3M = experiment: Cytotoxicity against human MALME-3M cells assessed cell growth; format: functional
HT-29 = experiment: Cytotoxicity against human HT-29 cells assessed cell growth; format: functional
MOLT-4 = experiment: Cytotoxicity against human MOLT4 cells assessed cell growth; format: functional
Homo sapiens [10] = organism: Homo sapiens; experiment: Stability in human plasma in presence of PBS at 40 uM after 3 hrs
Homo sapiens [11] = organism: Homo sapiens; experiment: Unbound fraction in human plasma at 10 uM
[12] = Metabolic satbility in mouse liver microsomes assessed as compound remaining at 1 uM after 60 min in the presence of NADPH; format: ADME, Microsome; settings: read-out: Stability
Pseudomonas aeruginosa = experiment: […] activity against […] aeruginosa 27853 after 24 hrs by broth dilution assay; format: functional; settings: Pseudomonas aeruginosa, 27853, 24 h; in short: as §2
SR = experiment: Cytotoxicity against human SR cells assessed cell growth; format: functional
SNB-75 = experiment: Cytotoxicity against human SNB75 cells assessed cell growth; format: functional
SF-295 = experiment: Cytotoxicity against human SF295 cells assessed cell growth; format: functional
[13] = Stability in mouse plasma in presence of PBS at 40 uM after 3 hrs; format: ADME, cell-free; settings: read-out: Stability

Question: Which Activity (OVCAR-5) does the source give for `CC(=O)N(C)CCc1cc(Br)c(OCCCNc2ncn(C)c3ncnc2-3)c(Br)c1` [APHROCALLISTIN] here?
Answer: The Activity was 88.65%.

Question: And the IC50 (A549)?
Answer: Its IC50 is 15.9 µM.

Question: What about the remaining at 3 h, 40 µM [1] of the same molecule?
Answer: Its remaining at 3 h, 40 µM is 99.7%.

Question: And the solubility [2]?
Answer: The solubility was greater than 267 µg/mL.

Question: What about the Activity (LOX IMVI) of the same molecule?
Answer: Its Activity is 55.23%.

Question: What about the Activity (U-251) of the same molecule?
Answer: The Activity was 79.39%.

Question: What about the remaining at 1 h, 1 µM [3] of the same molecule?
Answer: Its remaining at 1 h, 1 µM is 118%.

Question: What about the IC50 (ASPC1) of the same molecule?
Answer: Its IC50 is greater than 100 µM.

Question: What about the Activity [4] of the same molecule?
Answer: Its Activity is 52.48%.

Question: And the fraction unbound at 10 µM (Homo sapiens [5])?
Answer: The fraction unbound at 10 µM was 0.103.

Question: And the Activity (SK-MEL-2)?
Answer: Its Activity is 71.47%.

Question: What about the Activity (SK-MEL-28) of the same molecule?
Answer: Its Activity is 84.58%.

Question: And the fraction unbound at 1 µM (Homo sapiens [6])?
Answer: Its fraction unbound at 1 µM is 0.044.

Question: And the Activity (A498)?
Answer: The Activity was 71.71%.

Question: What about the Activity (COLO 205) of the same molecule?
Answer: The Activity was 104.32%.

Question: And the Activity (OVCAR-4)?
Answer: The Activity was 33.32%.

Question: What about the IC50 (BXPC-3) of the same molecule?
Answer: Its IC50 is 70.9 µM.

Question: And the Activity (SF-268)?
Answer: Its Activity is 97.87%.

Question: What about the IC50 (PANC-1) of the same molecule?
Answer: The IC50 was 22.8 µM.

Question: What about the MIC (Candida albicans) of the same molecule?
Answer: Its MIC is 250 µg/mL (≈ 463 µM).

Question: And the Activity (SNB-19)?
Answer: Its Activity is 71.64%.

Question: What about the Activity (NCI-H226) of the same molecule?
Answer: The Activity was 44.72%.

Question: What about the IC50 (Vero) of the same molecule?
Answer: The IC50 was 76.1 µM.

Question: What about the Activity (MDA-MB-468) of the same molecule?
Answer: The Activity was 25.48%.

Question: And the Activity (NCI-H460)?
Answer: The Activity was 60.08%.

Question: And the fraction unbound at 1 µM [7]?
Answer: Its fraction unbound at 1 µM is 0.15.

Question: And the Activity (SN12C)?
Answer: The Activity was 92.68%.

Question: And the MIC (Staphylococcus aureus)?
Answer: Its MIC is 250 µg/mL (≈ 463 µM).

Question: What about the Activity (OVCAR-3) of the same molecule?
Answer: Its Activity is 87.3%.

Question: And the Activity (HCT-15)?
Answer: Its Activity is 99.13%.

Question: And the remaining at 3 h, 40 µM [8]?
Answer: Its remaining at 3 h, 40 µM is 79.6%.

Question: And the Activity (HCT-116)?
Answer: The Activity was 28.57%.

Question: What about the Activity (M14) of the same molecule?
Answer: Its Activity is 73.49%.

Question: And the fraction unbound at 10 µM [9]?
Answer: Its fraction unbound at 10 µM is 0.309.

Question: And the Activity (Malme-3M)?
Answer: Its Activity is 76.4%.

Question: What about the Activity (HT-29) of the same molecule?
Answer: Its Activity is 88.11%.

Question: And the Activity (MOLT-4)?
Answer: Its Activity is 50.93%.

Question: What about the remaining at 3 h, 40 µM (Homo sapiens [10]) of the same molecule?
Answer: The remaining at 3 h, 40 µM was 103%.

Question: And the fraction unbound at 10 µM (Homo sapiens [11])?
Answer: Its fraction unbound at 10 µM is 0.103.

Question: And the remaining at 1 h, 1 µM [12]?
Answer: The remaining at 1 h, 1 µM was 1.44%.

Question: What about the MIC (Pseudomonas aeruginosa) of the same molecule?
Answer: The MIC was greater than 500 µg/mL.

Question: And the Activity (SR)?
Answer: The Activity was 10.72%.

Question: What about the Activity (SNB-75) of the same molecule?
Answer: Its Activity is 81.17%.

Question: And the Activity (SF-295)?
Answer: The Activity was 50.01%.

Question: And the remaining at 3 h, 40 µM [13]?
Answer: Its remaining at 3 h, 40 µM is 96.3%.
